Assay outcomes: PubChem BioAssay, several laboratories
Shown are actives, neighbours in structure and some others; about 1.9% of the full set was active somewhere.
DSG3 Ab inh – human desmoglein-3 autoantibody binding inhibition; DSG3-coupled beads, scFv-anti-DSG3-GFP binding, flow cytometry; stronger effect = lower value; binding (percent of control), % at 10 µM; 310,000 tested, 0.48% active; AID 588358;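 active = binding more than 3 SD below its plate's average and above zero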;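 note: hits lower antibody fragment binding to DSG3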
TbMetRS inhib – Trypanosoma brucei MetRS inhibition; purified T. brucei MetRS, ATP depletion, Kinase-Glo luminescence; inhibition, % at 11.9 µM; 360,000 tested, 0.4% active;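 active = inhibition above a per-plate cutoff of the control wells' mean inhibition plus 3 SD, cut at about 5.5% in these data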;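 note: 0% = DMSO wells median and 100% = median of wells with control inhibitor compound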
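Material: parasite MetRS enzyme / Replication: singlicate, one well per compound / Signal: luminescence of leftover ATP / Schedule: 2 h aminoacylation at 25 °C after 15 min preincubation / Medium: HEPES-MgCl2-KCl buffer plus DTT, spermine, BSA, pyrophosphatase / Doses: 11.9 µM single point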
core dimer inh – HCV core protein dimerization inhibition; TR-FRET GST/Flag-core106 dimerization, 1536-well; inhibition, % at 5 µM; 300,000 tested, 0.33% active; AID 1899;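 active = inhibition above the mean of all tested compounds plus 3 SD, set per screening campaign, cut at about 45% in these data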
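Assay system – GST-tagged and Flag-tagged HCV core protein residues 1-106 · Quantity – core106 proteins, GST 13.5 nM and Flag 17 nM · Benchmarks – unlabelled core106 and no-GST-core106 wells · Read-out basis – percent inhibition of core106 dimerization signal · Detection – time-resolved FRET, ex 340 nm, em 617 and 671 nm · Schedule – 4 h at 22.5 °C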
Rce1 inhib – yeast Ras-converting enzyme inhibition. calls only. AID 2563. yeast membranes, quenched prenylated peptide cleavage fluorescence. Q03530. 290,000 tested, 0.27% active;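 active = fall in fluorescence gain of 50% or more versus controls, with final raw signal at or below 3038400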;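 note: plate controls were neutral control wells for no effect and wells lacking membranes for full effect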
Target sequence (Q03530 whole entry, looked up): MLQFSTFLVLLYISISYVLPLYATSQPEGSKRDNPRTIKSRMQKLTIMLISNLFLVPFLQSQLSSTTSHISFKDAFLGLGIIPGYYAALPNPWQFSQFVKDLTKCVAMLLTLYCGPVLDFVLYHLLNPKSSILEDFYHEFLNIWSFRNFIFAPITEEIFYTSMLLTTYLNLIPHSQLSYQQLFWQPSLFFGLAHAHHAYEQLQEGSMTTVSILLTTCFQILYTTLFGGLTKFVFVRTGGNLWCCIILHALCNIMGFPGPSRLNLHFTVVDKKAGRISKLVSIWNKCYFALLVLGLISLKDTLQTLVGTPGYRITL
NadD block – blocks S. aureus nicotinate mononucleotide adenylyltransferase. inhibition, % at 20 µM. 360,000 tested, 0.78% active. purified NadD enzyme, colorimetric absorbance read-out; in the data active = inhibition above about 26%
NadD inh conf – NadD (S. aureus) inhibition, single concentration confirmation. 2,000 tested, 13% active. inhibition, % at 20 µM. shares compounds with NadD block. purified S. aureus NadD, colorimetric enzyme assay; in the data active = inhibition mostly above about 42%, no sharp cut-off; inactive = mostly below about 42%
* hit, by the source's call; i = inactive; x = no result shown; + = active, no number.

SMILES	DSG3 Ab inh	TbMetRS inhib	core dimer inh	Rce1 inhib	NadD block	NadD inh conf
Cc1ccc(Cn2c(C(C)Nc3nc(-c4ccc(Cl)c([N+](=O)[O-])c4)cs3)nc3cc(C(F)(F)F)ccc32)cc1 (configuration not stated)	99	0	39	i	37*	37
c1ccc2c(NC3CCCC3)nnc(NC3CCCC3)c2c1	111	0	0	i	-2	x
CCCc1cc(=O)oc2cc(OCC(=O)NCCc3c[nH]c4ccc(OC)cc34)ccc12	103	-1	4	i	1	x
COc1cc2c(cc1NC(=O)C(C)N1CCN(S(=O)(=O)c3ccccc3[N+](=O)[O-])CC1)oc1ccccc12 (configuration not stated)	101	-1	12	i	38*	-1
O=C1CSC(=S)N1/N=C/c1ccc(Cl)c([N+](=O)[O-])c1	x	x	65*	i	x	x
CC(NC(=O)c1ccc(F)cc1)c1ccc(F)cc1 (configuration not stated)	100	0	-4	i	-7	x
CC(C)Nc1nnc(SCC(=O)Nc2ccc3c(c2)C(=O)c2ccccc2C3=O)s1	99	0	15	i	17	x
COc1ccc(C)cc1-n1c(SCC(=O)Nc2cc(C)on2)nc2sc(C)c(C)c2c1=O	85	0	5	i	36*	35
Cc1cccc(N2C(=O)N3[C@H](c4ccc(Br)cc4)[C@@H]4C(=O)N(C(C)(C)C)C(=O)[C@@H]4[C@]3(C)C2=O)c1	104	0	-3	i	1	x
C=CCNc1nc(NCc2ccc(NC(C)=O)cc2)c2sc(-c3ccccc3)cc2n1	x	0	x	x	31*	22
CC1=C(C(=O)Nc2ccccc2)C(c2ccc(C)o2)n2c(s/c(=C\c3ccco3)c2=O)=N1 (configuration not stated)	x	0	x	i	34*	3
O=C(Nn1c(O)c(C=C2N=c3ccccc3=N2)sc1=S)c1ccccc1	91	5	0	i	-2	x
CC1=CC=CN2C1=NC(=O)CC2(C)C(=O)N(CC(=O)NC1CCCC1)Cc1ccccc1 (configuration not stated)	96	-1	-7	i	-4	x
COc1ccc2ccccc2c1/C=N/NC(=O)c1nnn(-c2nonc2N)c1C(C)C	x	0	6	i	33*	42*
CCOc1ccccc1C(=O)NC(C(=O)OCn1nnc2ccccc2c1=O)C(C)C (configuration not stated)	104	0	x	x	2	x
Nc1c(C(=O)Nc2ccccc2)sc2nc3c(c(-c4ccco4)c12)CCCC3	88	0	4	i	16	x
CCOc1ccc(C(=O)Nc2nnc(NC(=S)Nc3ccccc3)s2)cc1	x	0	20	i	35*	11
O=C(NCC(F)(F)F)c1ccc(S(=O)(=O)Nc2ccccc2N2CCCC2)cc1	121	0	x	x	40*	11
CCOc1ccccc1C(=O)Nc1cc(C(=O)NCCc2ccccc2)ccc1Cl	79*	0	4	i	-1	x
O=C(CCN1C(=O)/C(=C/c2ccccc2)SC1=S)Nc1ccccn1	97	0	8	i	1	x
N#CCSc1ccccc1NC(=O)COc1ccc(-c2nnco2)cc1	122	0	x	x	-5	x
Cc1ccc(-c2nc3ccccc3[nH]2)cc1NC(=O)c1ccco1	x	0	-6	x	0	x
COc1ccc(Cc2c(-c3ccc(OC)c(OC)c3)nc3c(C)cc(Br)cn23)c(C)c1	x	0	x	x	3	x
CCC(=O)Nc1ccc(C(=O)COC(=O)c2nc3nccc(C)n3n2)cc1	x	0	x	x	46*	86*
CCOC(=O)c1c(-c2ccc(C)cc2)csc1NC(=O)/C(C#N)=C/c1ccc(O)c(OC)c1	306	0	x	x	59*	41
SMILES	DSG3 Ab inh	TbMetRS inhib	core dimer inh	Rce1 inhib	NadD block	NadD inh conf
Cn1c(N)c(S(=O)(=O)N2CCN(c3cccc(Cl)c3)CC2)c(=O)n(C)c1=O	118	0	0	i	4	x
CS(=O)(=O)c1ccc(C(=O)Nc2ccc(N3CCCCC3)cc2)c(Cl)c1	86	-1	1	i	-2	x
Cc1ccc(C(=O)C(C)OC(=O)C2=COCCO2)cc1C (configuration not stated)	104	-1	1	i	0	x
CC(=O)Nc1nnc(S(N)(=O)=O)s1	108	0	6	i	1	x
Cc1ccc(C(=O)OCC(=O)NCc2ccco2)cc1	67	0	9	i	3	x
Cc1ccc2nc(C)c(C(=O)N/N=C/c3cccs3)n2c1	84	-2	-5	i	-4	x
C[C@H](CO)N1C[C@H](C)[C@@H](CN(C)S(=O)(=O)c2cccs2)Oc2c(NC(=O)C3CCCCC3)cccc2C1=O	105	0	x	x	3	x
O=C(O)CC/C(=C\c1cccc(NC(=O)c2ccccc2Cl)c1)c1nc2ccccc2s1	103	1	12	i	30*	38
Cc1cc(C)c(-c2cc(NC(=O)COC(=O)c3ccc(C#N)cc3)n(-c3ccccc3)n2)cc1C	101	0	23	i	15	x
COC(=O)C1CCN(C(=O)c2cc(-c3ccco3)nc3ccccc23)CC1	41	0	x	x	32*	56*
COc1ccc2occ(C(=O)c3cccs3)c2c1	103	0	1	i	-12	x
Cc1cc(NC(=O)CSc2nnc(-c3ccoc3C)n2N)no1	105	-2	2	i	-1	x
N#Cc1c(OCC(=O)c2ccccc2)nc2c(c1-c1ccco1)CCc1ccccc1-2	98	0	21	+	32*	30
C=CCNC(=S)N/N=C(\C)c1ccc(-n2ccnc2)cc1	100	-1	2	i	0	x
O=C(c1cc2c(s1)CCCC2)N1CCN(Cc2ccc3c(c2)OCO3)CC1	79	0	11	i	0	x
CN(C)C(CNC(=O)c1cc(-c2ccco2)nc2ccccc12)c1ccccc1 (configuration not stated)	116	0	x	x	59*	59*
COc1ccccc1NS(=O)(=O)c1cc(NC(=O)Nc2ccc(Cl)cc2Cl)ccc1N1CCCCC1	94	0	35	i	43*	17
CC1CC(C(F)F)n2nc(C(=O)Nc3sc4c(c3C#N)CCC(C(C)(C)C)C4)nc2N1 (configuration not stated)	101	0	7	i	23	x
CC1=NN(c2ccc(C)c(C)c2)C(=O)C1C(c1cccc(O)c1)C1C(=O)N(c2ccc(C)c(C)c2)N=C1C (configuration not stated)	100	-2	15	i	37*	61*
COc1ccc(NC(=O)c2cccc(N3C(=O)c4ccc(C(=O)Nc5ccc(OC)c(O)c5)cc4C3=O)c2)cc1O	96	0	17	i	44*	35
